Values belong to the molecule of their own block, whether it stands above or below them. Calls of active or inactive are those of the source. The calls are words filed in the database; no cut-off is given here.
Experiments:
[1] = system: Hydroxyapatite; test: Binding affinity to bone mineral hydroxyapatite relative to tetracyclin
Method in brief: (§1)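 Analyte 10^-5 M final in 50 mM Tris–HCl pH 7.4, 1% DMSO (from 10^-3 M DMSO stock), mixed by inversion 4 min with HA slurry (0.5 g/100 mL) or buffer alone, centrifuged 12,000g 3 min. Supernatant UV-vis scanned 220–520 nm; concentration at λmax by Beer–Lambert; fraction adsorbed calculated. Tetracycline reference set to index 100.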

[2] = system: Hydroxyapatite; test: Binding affinity to bone mineral hydroxyapatite assessed as binding index; method in brief: as §1
[3] = system: Rattus norvegicus; test: Antibone resorptive activity in sc dosed Sprague-Dawley rat assessed as inhibition of bilaterally ovariectomization-induced decrease in body weight normalized uterine mass administered 4 days after sugery at three times per week schedule for 6 weeks; format: functional
Method in brief: (§2)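 Three-month-old female Sprague–Dawley rats, bilaterally ovariectomized or sham-operated, given vehicle or drug s.c. three times weekly from 4 days post-surgery for 6 weeks. Excised femur and uterus weighed, normalized to body mass. Percent effect = (treatment − OVX control)/(sham − OVX control); n = 6–10 per group; mean SEM; ED50 from dose–response curves.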

[4] = system: Rattus norvegicus; test: Antibone resorptive activity in sc dosed Sprague-Dawley rat assessed as inhibition of bilaterally ovariectomization-induced decrease in body weight normalized femoral mass administered 4 days after sugery at three times per week schedule for 6 weeks; format: functional; method in brief: as §2
[5] = system: Hydroxyapatite; test: Binding affinity to bone mineral hydroxyapatite; method in brief: as §1

SMILES: CN(C)[C@@H]1C(O)=C(C(N)=O)C(=O)[C@@]2(O)C(O)=C3C(=O)c4c(O)cccc4[C@@](C)(O)[C@H]3C[C@@H]12
Activity [2]: 100

SMILES: C[C@]12CC[C@@H]3c4ccc(O)cc4CC[C@H]3[C@@H]1CC[C@@H]2O [ESTRADIOL]
ED50 [3]: 0.009 µmol/kg
Activity [4]: Dose-dependent effect
ED50 [4]: 0.01 µmol/kg

SMILES: NC(=O)C1C(=O)CCCC1=O
Activity [5]: inactive

Other lines, results leading:

Activity [1]: 50%
SMILES: NC(=O)c1c(O)ccc(N)c1O

Activity [5]: inactive
SMILES: O=C(O)c1c(O)cccc1O

Activity [5]: inactive
SMILES: NC(=O)c1c(O)cccc1O

Source: ChEMBL document CHEMBL1143314, “Bone selective effect of an estradiol conjugate with a novel tetracycline-derived bone-targeting agent” (2009)
